# Results as given in ChEMBL document CHEMBL2086322, “"True" antiandrogens-selective non-ligand-binding pocket disruptors of androgen receptor-coactivator interactions: novel tools for prostate cancer” (J Med Chem, 2012).
# Active and inactive are the calls of the source. The calls are words filed in the database; no cut-off is given here.
# How the values were obtained:
# LNCaP [1] = test: Cytotoxicity against androgen dependent human LNCAP cells assessed as cell viability at 50 uM after 24 hrs by alamar blue assay; type: functional; conditions: read-out: Activity
# [2] = molecular target: T1, Androgen receptor (Homo sapiens) (UniProt P10275); test: Agonist activity at androgen receptor in human LNCAP cells assessed effect on CPA-induced PSA expression after 2 hrs by ELISA; type: functional, cell-based
# T1 sequence (whole entry): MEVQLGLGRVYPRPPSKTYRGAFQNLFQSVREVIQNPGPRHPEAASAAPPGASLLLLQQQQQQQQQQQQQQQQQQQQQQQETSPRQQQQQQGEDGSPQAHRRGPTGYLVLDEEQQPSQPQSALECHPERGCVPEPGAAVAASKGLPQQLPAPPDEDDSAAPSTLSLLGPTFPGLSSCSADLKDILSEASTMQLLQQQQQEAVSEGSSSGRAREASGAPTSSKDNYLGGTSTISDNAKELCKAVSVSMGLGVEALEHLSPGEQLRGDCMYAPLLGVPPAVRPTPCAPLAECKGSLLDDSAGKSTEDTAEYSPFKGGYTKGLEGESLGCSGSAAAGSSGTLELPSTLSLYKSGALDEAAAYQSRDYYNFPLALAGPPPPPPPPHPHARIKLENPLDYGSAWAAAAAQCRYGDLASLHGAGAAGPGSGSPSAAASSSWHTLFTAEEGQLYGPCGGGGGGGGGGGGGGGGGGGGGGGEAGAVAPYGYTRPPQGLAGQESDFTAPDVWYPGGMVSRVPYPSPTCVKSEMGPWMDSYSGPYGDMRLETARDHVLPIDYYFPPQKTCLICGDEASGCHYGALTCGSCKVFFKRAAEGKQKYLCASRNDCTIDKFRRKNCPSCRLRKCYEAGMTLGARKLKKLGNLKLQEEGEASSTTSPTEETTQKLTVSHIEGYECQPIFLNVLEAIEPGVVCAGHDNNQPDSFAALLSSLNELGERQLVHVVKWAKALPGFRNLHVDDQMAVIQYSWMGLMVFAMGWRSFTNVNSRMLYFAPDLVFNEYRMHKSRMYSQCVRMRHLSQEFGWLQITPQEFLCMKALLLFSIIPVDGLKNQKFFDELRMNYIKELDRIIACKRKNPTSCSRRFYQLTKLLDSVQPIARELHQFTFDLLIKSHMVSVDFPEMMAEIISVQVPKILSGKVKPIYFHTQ
# [3] = Cytotoxicity against human PWR-1E cells assessed as cell viability at 50 uM after 24 hrs by alamar blue assay; type: cell-based; conditions: read-out: Activity
# CWR22R [4] = test: Antiproliferative activity against human 22Rv1 cells assessed effect on DHT-induced PSA expression after 2 hrs by ELISA; type: functional, cell-based
# [5] = molecular target: T1, Androgen receptor (Homo sapiens); test: Antagonist activity at androgen receptor in androgen dependent human LNCAP cells assessed reduction of CPA-induced PSA expression at 10 uM after 2 hrs by ELISA; type: functional, cell-based
# [6] = molecular target: T1, Androgen receptor (Homo sapiens); test: Displacement of fluormone from AR LBD after 4 hrs by fluorescence polarization assay; conditions: concentration not given here
# [7] = molecular target: T1, Androgen receptor (Homo sapiens); test: Antagonist activity at androgen receptor in androgen dependent human LNCAP cells assessed reduction of DHT-induced PSA expression after 2 hrs by ELISA; type: functional, cell-based
# LNCaP [8] = test: Antiproliferative activity against androgen dependent human LNCAP cells assessed as reduction of DHT-induced cell count after 5 days by alamar blue assay; type: functional, cell-based
# Summary of the method: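 LNCaP cells deprived of steroids for 48 h in phenol red-free RPMI with 10% charcoal-stripped FBS, then seeded at 2 × 10^4 cells/mL. Treated 5 days with compound (10 and 20 μM) with or without 0.1 nM DHT, 0.1% DMSO final. Medium and treatments renewed every second day after PBS washes. Growth read by AlamarBlue; two experiments, n = 6.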
# CWR22R [9] = test: Antiproliferative activity against human 22Rv1 cells assessed reduction of CPA-induced PSA expression after 2 hrs by ELISA; type: functional, cell-based
# [10] = molecular target: T1, Androgen receptor (Homo sapiens); test: Antagonist activity at androgen receptor in androgen dependent human LNCAP cells assessed reduction of CPA-induced PSA expression after 2 hrs by ELISA; type: functional, cell-based
# [11] = molecular target: T1, Androgen receptor (Homo sapiens); test: Partial agonist activity at androgen receptor in human LNCAP cells assessed effect on CPA-induced PSA expression after 2 hrs by ELISA; type: functional, cell-based
# [12] = molecular target: T2, Progesterone receptor (Homo sapiens) (UniProt P06401); test: Antagonist activity at PR assessed as inhibition of progesterone-induced fluorescent labelled SRC1-4 recruitment at 100 uM after 2 to 4 hrs by TR-FRET assay; type: functional
# T2 sequence (whole entry): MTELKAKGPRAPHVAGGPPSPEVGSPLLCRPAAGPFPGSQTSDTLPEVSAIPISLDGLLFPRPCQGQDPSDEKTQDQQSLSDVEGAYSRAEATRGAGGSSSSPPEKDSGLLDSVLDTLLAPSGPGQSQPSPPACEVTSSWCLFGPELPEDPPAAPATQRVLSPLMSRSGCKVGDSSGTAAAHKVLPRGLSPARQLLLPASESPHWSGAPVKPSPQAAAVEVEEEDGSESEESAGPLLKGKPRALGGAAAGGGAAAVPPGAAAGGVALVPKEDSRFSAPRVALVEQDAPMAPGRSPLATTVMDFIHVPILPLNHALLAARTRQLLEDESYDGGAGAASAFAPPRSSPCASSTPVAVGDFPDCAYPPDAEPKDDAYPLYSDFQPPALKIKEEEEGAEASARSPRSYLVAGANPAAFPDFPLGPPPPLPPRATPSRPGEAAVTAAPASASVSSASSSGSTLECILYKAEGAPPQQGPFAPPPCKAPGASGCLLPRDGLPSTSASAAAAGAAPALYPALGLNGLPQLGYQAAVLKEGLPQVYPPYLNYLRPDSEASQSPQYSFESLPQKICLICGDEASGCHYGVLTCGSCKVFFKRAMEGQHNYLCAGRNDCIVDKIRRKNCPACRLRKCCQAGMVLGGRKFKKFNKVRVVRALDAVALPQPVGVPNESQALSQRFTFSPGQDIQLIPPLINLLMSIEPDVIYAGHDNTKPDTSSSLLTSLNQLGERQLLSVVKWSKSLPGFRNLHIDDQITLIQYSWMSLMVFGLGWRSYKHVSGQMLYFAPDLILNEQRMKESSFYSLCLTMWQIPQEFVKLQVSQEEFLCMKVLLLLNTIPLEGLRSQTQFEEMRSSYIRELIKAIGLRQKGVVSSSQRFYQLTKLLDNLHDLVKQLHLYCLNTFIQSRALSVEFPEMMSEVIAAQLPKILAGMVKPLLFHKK
# Summary of the method: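 TR-FRET coactivator recruitment with PR ligand-binding domain, fluorescent SRC1-4 peptide and Tb anti-GST antibody, with progesterone at its EC80. Compounds were tested from 100 to 1 μM at 1% DMSO final in coregulator buffer with 5 mM DTT. […] Two independent experiments, each in triplicate; IC50 from variable-slope fit.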
# PC-3 = test: Cytotoxicity against androgen independent human PC3 cells assessed as cell viability at 50 uM after 24 hrs by alamar blue assay; type: functional; conditions: for viability at 50 µM: PC-3, 24 h, read-out: Activity
SMILES,viability at 50 µM (LNCaP [1]) [%],Activity [2],"viability at 24 h, 50 µM [3] [%]",Activity (CWR22R [4]),Activity [5],inhibition [6] [%],Activity [7],Activity (LNCaP [8]),Activity (CWR22R [9]),Activity [10],Activity [11],inhibition [12] [%],viability at 50 µM (PC-3) [%],Activity (PC-3)
COc1cc(/C=N/NC(=O)c2cc3c(ccc4ccccc43)o2)cc(OC)c1O,80,Active,80,inactive,Active,0,Dose-dependent effect,Dose-dependent effect,Active,Dose-dependent effect,Active,30,80,–
CC(=O)O[C@]1(C(C)=O)CC[C@H]2[C@@H]3C=C(Cl)C4=CC(=O)[C@@H]5C[C@@H]5[C@]4(C)[C@H]3CC[C@@]21C,–,–,–,–,–,–,–,–,–,–,–,–,–,Active
O=C(N/N=C/c1cc(Br)ccc1O)c1cc2ccccc2cc1O,50,–,50,–,–,0,–,–,–,–,–,50,50,–
